Here are results for four molecules from ChEMBL document CHEMBL5032534, “COUPY Coumarins as Novel Mitochondria-Targeted Photodynamic Therapy Anticancer Agents” (J Med Chem, 2021).

The source made the active and inactive calls. No cut-off for these calls is given here. Where only a bound is given, the exact number is not on record here.

For series [1], the system named is HeLa. Put plainly: Induction of apoptosis in human HeLa cells assessed as increase in early apoptotic cells at 0.5 uM incubated for 30 mins in dark measured after 24 hrs by Annexin V-FITC/ Propidium iodide staining based flow cytometry analysis. The class given is functional, cell-based. The following applies: time 24.5 hrs. The procedure, abridged:
(§1)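 HeLa cells were seeded at 1.5 × 10^5/well overnight and treated for 0.5 h, with or without 1 h visible-light irradiation, followed by 24 h recovery. Cells were trypsinized, resuspended in binding buffer, labelled with FITC-Annexin V and propidium iodide for 15 min at room temperature in the dark, and analysed by flow cytometry. Cisplatin (30 μM) served as positive control.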
On the technique in general: In flow cytometry, cells or beads pass a laser one at a time.

The subject of series [2] is HeLa. Nature of the series: Induction of ROS generation in human HeLa cells at 5 uM incubated for 1 hr in dark followed by irradiation with visible light for 1 hr under hypoxic condition in presence of 5 mM NAC by DCFH-DA staining based flow cytometric analysis. The class given is functional, cell-based. The following applies: time 2.0 hrs. The procedure, abridged: (§2)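 HeLa cells were seeded at 2 × 10^4/well for 24 h under 21% or 2% O2. They were co-treated with 5 μM compound plus a scavenger, which stayed present throughout: NAC 5 mM, NaN3 5 mM, mannitol 50 mM, tiron 5 mM, sodium pyruvate 10 mM or Trolox 0.1 mM. Cells were held 1 h dark, then 1 h under visible light, stained 30 min with 10 μM DCFH-DA, trypsinized and analysed by flow cytometry. At least two independent experiments, n = 3.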

For series [3], the system named is HeLa. Nature of the series: Induction of autophagy in human HeLa cells assessed as increase in MDC-positive autophagic vesicles at 0.5 uM preincubated for 30 mins followed by light irradiation for 1 hr and further incubated for 6 hrs in drug-free medium by MDC staining based confocal microscopic analysis. The class given is functional, cell-based. Conditions: time 1.5 hrs. The procedure, abridged:
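HeLa cells were seeded at 1.5 × 10^4 cells/cm2 in chamber slides and given 0.5 h compound incubation, then 1 h visible-light irradiation. Medium was replaced for a 6 h recovery. Cells were stained with monodansylcadaverine (0.05 mM in PBS, 10 min, 310 K) and imaged by confocal microscopy (ex 405 nm). Vacuoles were counted in at least 10 cells from two experiments. Controls were starvation in EBSS for 2 h and resveratrol 50 μM for 2 h.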

For series [4], the system named is HeLa. Nature of the series: Induction of ROS generation in human HeLa cells at 5 uM incubated for 1 hr in dark followed by irradiation with visible light for 1 hr under hypoxic condition in presence of NaPyr by DCFH-DA staining based flow cytometric analysis. It is filed as functional, cell-based. Conditions: time 2.0 hrs. The procedure, abridged:
as §2

Series [5] is described as follows: Induction of singlet oxygen generation in air-saturated DCM solution assessed as reduction in 1,3-diphenylisobenzofuran absorption irradiated with 505 nanometer green light by DPBF-based assay. It is filed as functional.
Series [6] concerns HeLa. Nature of the series: Induction of mitochondrial membrane potential loss in human HeLa cells at 0.5 uM measured after 24 hrs by JC-1 dye-based flow cytometric analysis. It is filed as functional, cell-based. In a few lines: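 HeLa cells were seeded at 1.5 × 10^5 in 12-well plates for 24 h and treated for 24 h. Vehicle control held 0.4% DMSO and antimycin A (50 μM) served as positive control. Cells were stained with JC-1 (1 μM, 20 min) and analysed by flow cytometry (10^4 events; ex 488 nm; green 530 nm and red 585 nm channels). At least two independent experiments.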

In series [7] the test system is HeLa. Put plainly: Induction of ROS generation in human HeLa cells at 5 uM incubated for 1 hr in dark followed by irradiation with visible light for 1 hr under normoxic condition in presence of Trolox by DCFH-DA staining based flow cytometric analysis. It is filed as functional, cell-based. The following applies: time 2.0 hrs. In a few lines:
as §2

Series [8] has as its system HeLa. Put plainly: Induction of ROS generation in human HeLa cells assessed as increase in intracellular ROS level at 5 uM incubated for 1 hr in dark followed by irradiation with visible light for 1 hr under hypoxic condition by DCFH-DA staining based flow cytometric analysis. It is filed as functional, cell-based. The following applies: time 2.0 hrs. In a few lines:
as §2

Series [9] is described as follows: Drug uptake in nucleolus of human HeLa cells assessed as drug accumulation at 1 uM measured after 30 mins by confocal microscopic analysis. It is filed as ADME, subcellular. The following applies: 0.5 h. In a few lines:
(§3)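 HeLa cells in high-glucose DMEM with 10% fetal calf serum were seeded on glass-bottom dishes for 24 h, then loaded with compound for 30 min at 37 °C. They were washed three times with DPBS and kept in phenol-red-free low-glucose DMEM. Live cells were imaged by confocal microscopy at 37 °C with 5% CO2, excited at 561 nm, with emission collected from 570 to 670 nm.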

Series [10] relates to HeLa. Nature of the series: Induction of apoptosis in human HeLa cells assessed as increase in early apoptotic cells at 0.5 uM preincubated for 30 mins in dark followed by irradiation for 1 hr and measured after 24 hrs by Annexin V-FITC/ Propidium iodide staining based flow cytometry analysis. It is filed as functional, cell-based. The following applies: time 25.5 hrs. The procedure, abridged: as §1

Series [11] in a line: Selectivity index, ratio of IC50 for cytotoxicity against BGM cells assessed as reduction in cell viability in dark to IC50 for cytotoxicity against human HeLA cells assessed as reduction in cell viability in dark. The class given is toxicity, cell-based. Conditions: African green monkey (BGM cells), BGM cells versus HeLa cells, read-out: Ratio IC50. The procedure, abridged: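 Selectivity factor is the dark IC50 in BGM normal renal cells over the dark IC50 in HeLa cells. Both come from the MTT phototoxicity procedure without irradiation.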

Series [12] deals with HeLa. Put plainly: Induction of ROS generation in human HeLa cells at 5 uM incubated for 1 hr in dark followed by irradiation with visible light for 1 hr under normoxic condition in presence of NaN3 by DCFH-DA staining based flow cytometric analysis. The class given is functional, cell-based. Conditions: time 2.0 hrs. The procedure, abridged:
as §2

Series [13] in a line: Drug uptake in mitochondria of human HeLa cells assessed as drug accumulation at 1 uM measured after 30 mins by confocal microscopic analysis. It is filed as ADME. The following applies: 0.5 h. In a few lines: as §3
In series [14] the test system is HeLa. Put plainly: Induction of autophagy in human HeLa cells […] pretreated with wortmannin for 1 hr followed by irradiation schedule for 1 hr by MDC staining based confocal microscopic analysis. It is filed as functional.
A short description of series [15]: Drug uptake in human HeLa cells at 1 uM incubated for 30 mins by confocal microscopic analysis. The class given is ADME, cell-based. Conditions: 0.5 h. In a few lines:
as §3

In series [16] the test system is HeLa. Nature of the series: Induction of ROS generation in human HeLa cells at 5 uM incubated for 1 hr in dark followed by irradiation with visible light for 1 hr under normoxic condition in presence of 5 mM NAC by DCFH-DA staining based flow cytometric analysis. It is filed as functional, cell-based. Conditions: time 2.0 hrs. In a few lines: as §2
The subject of series [17] is HeLa. Nature of the series: Induction of superoxide anion generation in human HeLa cells assessed as increase in DHE fluorescence at 5 uM incubated for 1 hr in dark followed by irradiation with visible light for 1 hr under hypoxic condition in presence of tiron by DHE staining based flow cytometric analysis. Conditions: time 2.0 hrs.
Series [18] relates to HeLa. Nature of the series: Effect on cell cycle distribution in human HeLa cells assessed as reduction in G1 phase population at 0.5 uM preincubated for 30 mins in dark followed by light irradiation for 1 hr by RNase/propidium iodide staining based FACS analysis. The class given is functional. The following applies: time 1.5 hrs. In a few lines: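 HeLa cells were seeded at 1.5 × 10^5/well and treated for 0.5 h, with or without 1 h visible-light irradiation, followed by 24 h recovery. Cells were fixed in ice-cold 70% ethanol for 1 h and stained with PI (40 μg/mL) plus RNase (1 μg/mL) for 30 min at 310 K. Analysis was by flow cytometry in the FL2-A channel. At least two independent experiments, n = 3.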

Series [19] is described as follows: Phototoxicity index, ratio of IC50 for cytotoxicity against human HeLa cells assessed as reduction in cell viability in dark under normoxic condition to IC50 for phototoxicity against human HeLa cells upon LED light irradiation under normoxic condition. The class given is toxicity, cell-based. In a few lines: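 Phototoxic index is the dark IC50 over the irradiated IC50 in HeLa cells. Both come from the MTT schedule of 1 h dark incubation plus 1 h visible-LED irradiation, then recovery in drug-free medium, run under 21% or 2% O2 as stated in the line.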

Series [20] can be described thus: Selectivity index, ratio of IC50 for cytotoxicity against CHO cells to IC50 for antiproliferative activity against A2780 cells. The class given is toxicity, cell-based. The following applies: Chinese hamster (CHO cells); human (A2780 cells), CHO cells versus A2780 cells; read-out: Ratio IC50. The procedure, abridged: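 Selectivity factor is the IC50 in CHO cells over the IC50 in A2780 cells. Both were measured after 48 h of continuous treatment by MTT.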

`CCCCCC[n+]1ccc(/C(C#N)=C2/C=C(C)c3ccc(N(CC)CC)cc3O2)cc1`: the outcome (with HeLa [1]; in the series on HeLa [3]; in [5]; in the series with HeLa [6]; in the series with HeLa [10]; in the series on HeLa [18]) was Active. Further, the outcome with HeLa [2], with HeLa [4], in the series with HeLa [7], with HeLa [8], with HeLa [12] and in the series with HeLa [14] was inactive. The outcome in the series on HeLa [16] and with HeLa [17] was inactive. Moreover, the values for the Drug uptake result in series [9], in series [13] and in [15] were “Not Active”, “Active” and “Active”, respectively. For the same molecule, in [11], the selectivity ratio came to 1.1.
`CN(C)c1ccc2c(c1)O/C(=C(/C#N)c1ccncc1)C=C2C(F)(F)F`: the “Ratio IC50” value in [19] was 2.1.
With `CN(C)c1ccc2c(c1)O/C(=C(/C#N)c1cc[n+](C)cc1)C=C2C(F)(F)F`, in [20], the selectivity ratio is more than 5.1.
`CN(C)c1ccc2c(c1)O/C(=C(/C#N)c1cc[n+](CC(F)(F)F)cc1)C=C2C(F)(F)F`: the selectivity ratio in series [11] came out at 1.9.
